Dynein transport: inhibitors of GR-EGFP nuclear translocation, primary screen, dynein cargo transport inhibitor project, imaging, high-content, 3617.4 mouse cells | test concentration mostly 20 µM; stimulated with dexamethasone, 1 µM; active compounds read low | z-score, hits read low | 220,000 compounds, 0.47% hits;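 active means plate z-score of nuclear minus cytoplasmic receptor signal below a set negative limit, without overly bright fluorescence or cell loss, cut at about -3.5 in these data, passing the limit was not always enough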;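 further: z-score of nuclear minus cytoplasmic ring GR-EGFP intensity difference per well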
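Buffer or medium: Induction medium lacking tetracycline, stripped serum | Also added: Dexamethasone agonist, 1.0 µM final, for 30 min | Timing: 48 h induction, 1 h compound, 30 min dex at 37 °C | Detection: Formaldehyde fixation, Hoechst nuclear stain, 10x automated fluorescence imaging | Measure: Nuclear versus cytoplasmic GR-EGFP signal, averaged per well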
PTEN del growth: growth suppression of PTEN-null HCT116, primary screen, cell-based, CellTiter-Glo. HCT116 PTEN-null viability, 60 h; active compounds read low. viability, % at 10 µM. 140,000 compounds, 1.2% hits. AID 827, 2007;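 active means viability at or below a set limit, 4 SD under the median of all tested compounds, cut at about 3.7% in these data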;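 further: PTEN knockout HCT116 line with beta catenin targeted HCT116 as companion control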
Autophagy HCS: autophagy modulators in MEF cells, primary screen, imaging, high-content, MEF GFP-LC3 | MEF GFP-LC3 puncta imaging; test concentration mostly 10 µM | calls only at 10 µM (by protocol) | 190,000 compounds, 0.98% hits | AID 463193, 2010;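 active means percentage of spot-positive cells more than 3 SD above its plate mean, without a fluorescence outlier flag or 80% toxicity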;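 further: spot-positive cell cutoff set from DMSO-treated cells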
HCT116 bCat-KO: primary screen for growth suppressors in beta-catenin knockout HCT116 cells (colon tumor, human). viability, % at 10 µM. HCT116 beta-catenin knockout viability, CellTiter-Glo, 60 h; active compounds read low. 140,000 compounds, 1.5% hits;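 active means viability at or under a set limit, the compound median less 4 SD, cut at about 6% in these data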;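 further: 0% = Hyamine 1622 control at 20 µM and 100% = untreated cell control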
L major viab: Leishmania major promastigote growth inhibition, primary screen; Leishmania major promastigotes, resazurin fluorescence viability; inhibition, % at 10 µM; 200,000 compounds, 9% hits; AID 1063, 2008; in the data active means inhibition above about 50%;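 further: promastigotes grown with compound for 44 hours at 28 °C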
* = called active by the depositor; i = inactive; · = not tested or not shown; + = active, no number. Sampled rows, rich in hits. Any-hit rate of the full collection: about 9.2%.

SMILES | Dynein transport | PTEN del growth | Autophagy HCS | HCT116 bCat-KO | L major viab
Cc1cc2c(C(F)(F)F)cc(=O)oc2c2c1NCCC2 | 0.12 | 104 | i | 87 | -1
COc1cc2c3cc1Oc1cc(ccc1O)C[C@@H]1c4c(cc(OC)c(O)c4Oc4ccc(cc4)C[C@H]3N(C)CC2)CCN1C | -0.5 | 8 | i | 12 | 100*
O=C(COc1ccc(S(=O)(=O)N2CCCCC2)cc1)N1CCN(Cc2ccccc2)CC1 | -0.28 | 82 | i | 80 | 16
O=C(NC1CC1)C1CSC(c2cccnc2)=N1 (stereo not drawn) | -0.44 | 105 | i | 99 | 3
COP(=O)(OC)C(O)C(Cl)(Cl)Cl (stereo not drawn) | -1.9 | 90 | i | 91 | -7
O=C(C(=O)N1CCOCC1)c1cn(Cc2ccccc2)c2ccccc12 | -0.084 | · | i | · | 2
CCC(=O)c1cn(Cc2ccccc2)c2ccccc12 | 0.0025 | · | i | · | 0
CCC(=NCC1CCCO1)c1c(O)[nH]c(=O)[nH]c1=O (stereo not drawn) | 0.17 | 103 | i | 98 | -6
Cn1c(NN=O)nc2ccccc21 | -0.4 | · | i | · | 97*
CN1CC(C(=O)c2ccc(Cl)cc2)C(c2ccc(N(C)C)cc2)C1 (stereo not drawn) | -0.46 | · | i | · | 34
O=C1CN=C(c2ccccc2)c2cc(Br)ccc2N1Cc1cc(=O)n2ccccc2n1 | 0.34 | 83 | i | 84 | 82*
Cc1ccc2c(c1)c(=O)c1c3n2CCN(CC2CO2)C3CC1 (stereo not drawn) | 0.065 | · | i | · | 3
O=c1oc2ccccc2c(O)c1[C@H]1c2ccc(O)cc2Oc2c1c(=O)oc1ccccc21 | -1.8 | · | · | · | ·
CN1C(=O)N(C)C(=O)C(CCc2ccncc2)(Cc2ccc3c(c2)OCO3)C1=O | -0.92 | 87 | i | 93 | 65*
CCc1ccccc1N1C(=O)NC(=O)/C(=C\c2cc(C)n(C)c2C)C1=O | 0.22 | 105 | i | 106 | 54*
Cc1ccc2c(c1)C1CN(C)CCC1N2C(=O)COc1ccc(S(=O)(=O)N2CCOCC2)cc1 (stereo not drawn) | 0.25 | 94 | i | 100 | -4
O=C1NC(=O)N(c2ccccc2)C(=O)/C1=C\c1ccc([N+](=O)[O-])o1 | 0.073 | · | · | · | ·
CN(C)C(CNC(=O)Cc1c(Cl)cccc1Cl)c1ccccc1 (stereo not drawn) | -0.16 | · | i | · | 7
O=C1NC(=O)C(=Cc2ccc(OCC(=O)N3CCOCC3)cc2)C(=O)N1 | 0.11 | 96 | i | 98 | 54*
O=C(COc1ccccc1)N1CCN(C/C=C/c2ccccc2)CC1 | 1.5 | 80 | i | 82 | 92*
CC(c1ccccc1)n1cncc1C(=O)N1CCCC1=O (stereo not drawn) | -0.2 | 98 | i | 110 | -3
CC(CCc1ccccc1)NC(C)C(O)c1ccc(O)cc1 (stereo not drawn) | -0.039 | 88 | i | 79 | 89*
O=C1NC(=O)N(C2CCCCC2)C(=O)C1C1c2ccccc2C(=O)N1Cc1ccccc1 (stereo not drawn) | 0.38 | 88 | i | 94 | -3
Cc1cc(C)cc(NC2=NCCCS2)c1 | 0.81 | · | i | · | 25
CCCCn1c(NS(=O)(=O)c2ccccc2)c(C(=O)OCC)c2nc3ccccc3nc21 | 0.35 | 89 | i | 87 | 99*
SMILES | Dynein transport | PTEN del growth | Autophagy HCS | HCT116 bCat-KO | L major viab
CCC(=NCCC(c1ccccc1)c1ccccc1)c1c(O)[nH]c(=O)[nH]c1=O | -0.054 | 77 | i | 86 | 72*
Cc1[nH]n(-c2ccccc2)c(=O)c1C(c1ccc([N+](=O)[O-])cc1)c1c(C)[nH]n(-c2ccccc2)c1=O | -0.75 | 88 | i | 91 | 62*
CN(C)CCOC(=O)c1cn(Cc2ccccc2)c2ccccc12 | -0.42 | 70 | i | 77 | 100*
CC1(C)C2CC=C(CN3CCOCC3)C1C2 (stereo not drawn) | 0.63 | 111 | i | 93 | 64*
O=C(C1CCC(=O)N1C1CCCCC1)N1CCC2(CC1)OCCO2 (stereo not drawn) | -0.082 | 95 | i | 97 | -3
Cn1c(O)c(N=Nc2cccc(S(=O)(=O)N3CCOCC3)c2)c(=O)n(C)c1=O | 0.18 | · | i | · | 3
O=C1NC(=O)C(CCc2ccncc2)(CCc2ccncc2)C(=O)N1CCc1ccccc1 | 0.84 | · | i | · | 0
O=C1NC(=O)C(CCc2ccncc2)(Cc2ccc3c(c2)OCO3)C(=O)N1CCc1ccccc1 (stereo not drawn) | -0.62 | 83 | i | 95 | 100*
O=C(COc1ccc(Cl)cc1)N1CCN(C/C=C/c2ccccc2)CC1 | -0.25 | 66 | i | 68 | 89*
CN(C)CCN=Cc1c(O)n(-c2cccc(C(F)(F)F)c2)c(=O)[nH]c1=O | -1.8 | 106 | i | 106 | -6
CC(/C=N/NC(=O)c1n[nH]c2c1CCC2)=C\c1ccccc1 | 0.55 | 15 | + | 14 | 0
CC1CCN(C(=O)c2ccc(N3CC4CC(C3)c3cccc(=O)n3C4)c([N+](=O)[O-])c2)CC1 (stereo not drawn) | -0.17 | 104 | i | 93 | 71*
CN1CCC(O)(c2ccc(Cl)cc2)C(C(=O)c2ccc(Cl)cc2)C1 (stereo not drawn) | -0.96 | · | i | · | 86*
CCN1C(=O)C(=Cc2ccc(C)s2)C(=O)N(CC)C1=S | -1.4 | 6 | i | 32 | 84*
COc1ccc(CCNCc2ccncc2)cc1OC | -0.7 | 107 | i | 105 | 51*
COc1ccc(OCC(=O)N2CCN(C/C=C/c3ccccc3)CC2)cc1 | -0.19 | · | i | · | 73*
CCOC(=O)c1c(N)n(CCN2CCCCC2)c2nc3ccccc3nc12 | 3.5 | 55 | i | 59 | 55*
CN1CCN(c2nc3ccccc3c(=O)n2-c2ccccc2)CC1 | 2.1 | 83 | i | 95 | -9
N#Cc1ccccc1Cn1cc(C(=O)c2ccco2)c2ccccc21 | 0.75 | 63 | i | 69 | 12
CC1=CC(=O)OC2CC3OC4C[C@@H](C)C5OC6CC7O[C@]8(C)C/C=C\C9OC%10CC%11OC(CC(C)CO)CC(O)[C@]%11(C)OC%10CC9OC8C[C@]7(C)O[C@]6(C)CCC5OC4C[C@]3(C)OC12 (stereo partly drawn) | -0.31 | · | i | · | 26
CN1c2ccc([N+](=O)[O-])cc2CC2(C(=O)NC(=O)N(c3ccccc3)C2=O)C1c1ccccc1 (stereo not drawn) | -0.82 | 55 | i | 58 | 58*
COc1ccc(N2C(=O)NC(=O)/C(=C\c3ccccc3[N+](=O)[O-])C2=O)cc1 | 0.12 | · | i | · | 2
CN1CCN(Cc2nc3ccccc3n2C)CC1 | -0.78 | 91 | i | 99 | -8
CC1CCCCN1CC(=O)c1ccc2cc[nH]c2c1 (stereo not drawn) | -0.014 | 83 | i | 97 | -5
